# Reference: BindingDB's records for doi:10.1021/jm300138g (Neuraxon, 2012)
# Molecular target: Sodium-dependent noradrenaline transporter (Homo sapiens, UniProt P23975)
# Test: Displacement of [3H]nisoxetine from human NET expressed in CHO cells after 120 mins by scintillation counting
# Summary of the method: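 Membranes from hNET-transfected CHO cells (20 μg protein) incubated 120 min at 4 °C with 1 nM [3H]nisoxetine in 50 mM Tris-HCl pH 7.4, 120 mM NaCl, 5 mM KCl. Nonspecific binding defined with 1 μM desipramine. Filtered on PEI-soaked GF/B and counted.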
# Chain of Sodium-dependent noradrenaline transporter (P23975 whole entry): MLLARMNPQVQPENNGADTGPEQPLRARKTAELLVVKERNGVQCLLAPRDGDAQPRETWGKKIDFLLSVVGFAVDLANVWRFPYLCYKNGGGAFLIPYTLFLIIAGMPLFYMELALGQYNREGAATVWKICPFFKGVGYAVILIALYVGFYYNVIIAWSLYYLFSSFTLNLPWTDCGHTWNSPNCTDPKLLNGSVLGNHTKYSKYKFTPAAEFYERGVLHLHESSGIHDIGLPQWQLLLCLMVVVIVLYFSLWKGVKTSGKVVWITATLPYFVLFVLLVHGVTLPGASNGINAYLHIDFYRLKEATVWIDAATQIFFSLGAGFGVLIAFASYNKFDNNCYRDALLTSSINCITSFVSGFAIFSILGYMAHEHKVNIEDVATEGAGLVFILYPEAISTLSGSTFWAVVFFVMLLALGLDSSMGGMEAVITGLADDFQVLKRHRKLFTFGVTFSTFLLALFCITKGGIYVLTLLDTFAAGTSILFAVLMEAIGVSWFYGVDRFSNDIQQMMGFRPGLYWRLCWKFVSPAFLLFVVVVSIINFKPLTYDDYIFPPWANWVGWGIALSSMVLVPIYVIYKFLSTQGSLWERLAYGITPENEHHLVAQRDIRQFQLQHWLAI
compound,measurement,value
CN(C)C1CC=C(c2c[nH]c3ccc(N=C(N)c4cccs4)cc23)CC1 (stereo unspecified),IC50,550 nM
